Experimental data collected from several papers.
Lines come from different studies, so protocols differ.
Organism: Candida albicans
Observed: microbial growth

For `O=C(CCc1cc(O)c(O)c(O)c1)NCCCCCCCC[P+](c1ccccc1)(c1ccccc1)c1ccccc1.[Br-]`, the MIC was > 32 µg/mL (broth dilution; ATCC90028; 24 h).
`N=C(N)NCc1ccc(NC(=O)C23CCC(C(=O)Nc4ccc(C5=CCN(C(=N)N)CC5)cc4)(CC2)CC3)cc1` has an MIC of 0.2 µg/mL (broth dilution; 48 h; clinical isolate).
For `C=C1C(=O)O[C@@H](CCCCCCCCCCCCC)[C@@H]1C(=O)O`, the MIC was 64 µg/mL (SC5314).
For `OC(Cn1cncn1)(Cn1cncn1)c1ccc(F)cc1F`, the MIC was 0.125 µg/mL (broth dilution; ATCC90028; 24 h).
`CCOC(=O)c1nc2ccccc2c(=O)n1Cc1cn(-c2ccc(C)cc2)nn1` has an MIC of 250 µg/mL (broth dilution; ATCC90028).
The MIC of `CC(=O)NCN1N=C(C)C(=NNn2c(-c3ccccc3)nc3ccccc3c2=O)C1=O` is reported as 120 µM (broth dilution).
`O=C(CCc1ccc(O)c(O)c1)NCCCCCCCC[P+](c1ccccc1)(c1ccccc1)c1ccccc1.[Br-]` gave an MIC of > 32 µg/mL (broth dilution; ATCC90028; 24 h).
The MIC of `CC1=NN(CNC(=O)c2ccccc2)C(=O)C1=NNn1c(-c2ccccc2)nc2ccccc2c1=O` is reported as 104 µM (broth dilution).
With `O=C(CCCCCC[P+](c1ccccc1)(c1ccccc1)c1ccccc1)Nc1ccc(O)c(O)c1.[Br-]` the MIC was 32 µg/mL (broth dilution; ATCC90028; 24 h).
`CC1=NN(CNc2c(O)c(S(=O)(=O)O)cc3ccccc23)C(=O)C1=NNn1c(-c2ccccc2)nc2ccccc2c1=O` gave an MIC of 41.8 µM (broth dilution).
`OC(Cn1cncn1)(Cn1cncn1)c1ccc(F)cc1F` gave an MIC of 1 µg/mL (broth dilution; ATCC10231).
For `CCc1nc(N)nc(N)c1C#CCc1cc(OC)ccc1OC`, the MIC was 250 µM (resazurin).
`OC(Cn1cncn1)(Cn1cncn1)c1ccc(F)cc1F` has an MIC of 2 µg/mL (SC5314).
For `O=C(CCCCCC[P+](c1ccccc1)(c1ccccc1)c1ccccc1)Nc1cc(O)c(O)c(O)c1.[Br-]`, the MIC was > 32 µg/mL (broth dilution; ATCC90028; 24 h).
With `CC1=NN(CNc2ccc(C(=O)O)cc2)C(=O)C1=NNn1c(-c2ccccc2)nc2ccccc2c1=O` the MIC was 50.5 µM (broth dilution).
